Where only a bound is given, the exact number is not on record here.

Sequence of Alkaline phosphatase, germ cell type (P10696 whole entry): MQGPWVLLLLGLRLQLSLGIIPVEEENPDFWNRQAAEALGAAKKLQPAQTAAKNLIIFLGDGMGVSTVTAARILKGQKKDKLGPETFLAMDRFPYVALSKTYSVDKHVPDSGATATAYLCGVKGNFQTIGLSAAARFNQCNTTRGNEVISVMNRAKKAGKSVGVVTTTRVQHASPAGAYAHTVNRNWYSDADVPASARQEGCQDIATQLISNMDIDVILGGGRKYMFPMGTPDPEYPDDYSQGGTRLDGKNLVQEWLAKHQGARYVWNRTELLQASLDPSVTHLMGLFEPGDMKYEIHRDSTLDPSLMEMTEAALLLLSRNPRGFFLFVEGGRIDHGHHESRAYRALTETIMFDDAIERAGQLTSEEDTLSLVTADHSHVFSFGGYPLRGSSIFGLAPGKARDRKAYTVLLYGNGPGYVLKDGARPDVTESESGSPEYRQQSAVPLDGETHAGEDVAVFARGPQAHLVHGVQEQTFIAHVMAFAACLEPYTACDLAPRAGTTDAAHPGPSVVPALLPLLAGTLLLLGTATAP

In one assay the target is Intestinal-type alkaline phosphatase (Homo sapiens, UniProt P09923). In words: Inhibition of IAP by analogous luminescence assay.
Sequence of Intestinal-type alkaline phosphatase (P09923 whole entry): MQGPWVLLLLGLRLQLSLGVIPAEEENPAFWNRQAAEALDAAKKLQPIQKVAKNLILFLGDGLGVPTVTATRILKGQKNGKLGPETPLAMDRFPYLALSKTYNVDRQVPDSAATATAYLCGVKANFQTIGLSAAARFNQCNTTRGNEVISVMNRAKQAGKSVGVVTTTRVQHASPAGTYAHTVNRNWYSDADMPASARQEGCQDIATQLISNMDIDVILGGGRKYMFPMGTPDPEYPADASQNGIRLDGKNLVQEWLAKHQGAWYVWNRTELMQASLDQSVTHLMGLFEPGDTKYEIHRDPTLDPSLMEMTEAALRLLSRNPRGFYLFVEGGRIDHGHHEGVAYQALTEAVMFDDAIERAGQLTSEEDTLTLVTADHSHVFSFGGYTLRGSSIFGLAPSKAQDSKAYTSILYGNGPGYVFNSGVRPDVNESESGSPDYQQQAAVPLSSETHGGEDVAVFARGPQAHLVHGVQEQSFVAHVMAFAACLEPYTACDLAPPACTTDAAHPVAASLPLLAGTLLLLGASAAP
Take `Cc1nc2ccccc2n1CC(=O)c1ccc(O)c(O)c1`: the half-inhibitory concentration (IC50) (as a rule, the concentration at which inhibition is half-maximal) was > 100 µM. `Cn1c(=O)c2[nH]cnc2n(C)c1=O` [THEOPHYLLINE]: the concentration for half-maximal inhibition (IC50) is > 5 µM.

Turning to `N=C(N)NCCCC[C@H](N)C(=O)O`, the IC50 is > 5 µM.

With `CCc1nccn1CC(=O)c1ccc(O)c(O)c1`, the IC50 is > 100 µM. Consider `CC(C)C[C@H](N)C(N)=O` [LEUCINE AMIDE], for which the IC50 is > 5 µM. Turning to `c1ccc([C@H]2CN3CCSC3=N2)cc1` [LEVAMISOLE], the concentration for half-maximal inhibition (IC50) was > 5 µM. Take `N[C@@H](Cc1ccccc1)C(=O)O` [PHENYLALANINE]: the IC50 is > 5 µM. For the molecule `CC(C)C[C@H](N)C(=O)O` [LEUCINE], the IC50 is > 5 µM.

As for `N[C@@H](Cc1c[nH]c2ccccc12)C(=O)O` [TRYPTOPHAN], the IC50 is > 5 µM.

Test system in a further assay: not listed separately
The experiment in a line: Selectivity ratio of IC50 for GCAP to IC50 for PLAP. An outline of the steps: (§1)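 GCAP and PLAP IC50s were measured together in dose-response runs on a separate occasion, using enzyme concentrations that differed from those of the main assays.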
On to `O=C(CNc1nc2ccccc2[nH]1)c1ccc(O)c(O)c1`, for which the Ratio IC50 stood at 0.7. `CCc1nccn1CC(=O)c1ccc(O)c(O)c1`: the Ratio IC50 is 2.1. On the same count and under the same terms, the value for `O=C(Cn1ccnc1)c1ccc(O)c(O)c1` was 0.6.

Test system in another assay: not listed separately
In words: Selectivity ratio of IC50 for IAP to IC50 for PLAP.
Regarding `CCc1nccn1CC(=O)c1ccc(O)c(O)c1`, the Ratio IC50 was > 24. Same read-out and setting: the value for `Cc1cnn(CC(=O)c2ccc(O)c(O)c2)c1` was 25; that for `O=C(Cn1ccnc1)c1ccc(O)c(O)c1` was 15.

In the next assay the target is T1, Alkaline phosphatase, tissue-nonspecific isozyme (Homo sapiens, UniProt P05186).
T1 sequence (P05186 whole entry): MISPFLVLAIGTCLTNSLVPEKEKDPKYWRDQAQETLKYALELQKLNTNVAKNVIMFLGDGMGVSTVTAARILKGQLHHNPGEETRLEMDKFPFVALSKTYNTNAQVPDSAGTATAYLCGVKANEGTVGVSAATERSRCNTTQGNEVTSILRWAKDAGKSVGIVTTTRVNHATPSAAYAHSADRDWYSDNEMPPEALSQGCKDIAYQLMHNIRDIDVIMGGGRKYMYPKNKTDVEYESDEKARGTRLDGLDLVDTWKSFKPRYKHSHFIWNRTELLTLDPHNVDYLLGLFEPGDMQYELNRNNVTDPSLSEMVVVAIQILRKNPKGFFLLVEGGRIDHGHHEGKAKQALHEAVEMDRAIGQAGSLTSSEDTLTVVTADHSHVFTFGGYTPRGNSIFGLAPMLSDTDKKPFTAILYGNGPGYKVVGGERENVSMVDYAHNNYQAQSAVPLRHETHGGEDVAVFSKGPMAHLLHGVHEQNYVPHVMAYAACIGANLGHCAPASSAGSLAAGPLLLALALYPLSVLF
In words: Inhibition of TNAP by analogous luminescence assay.
For `COc1ccc(-n2nnnc2SCC(=O)c2ccc(O)c(O)c2)cc1`, half-maximal inhibition (IC50) was put at 8 µM.

Regarding `Cc1nc2ccccc2n1CC(=O)c1ccc(O)c(O)c1`, 26.3 µM corresponded to half-maximal inhibition (IC50). On the same count and under the same terms, the value for `O=C(CNc1nc2ccccc2[nH]1)c1ccc(O)c(O)c1` was 93.8 µM; that for `O=C(Cn1cnnc1)c1ccc(O)c(O)c1` was > 100 µM. The same measure, in the same setting: the figure for `CCc1nccn1CC(=O)c1ccc(O)c(O)c1` is > 100 µM; for `Cc1cc2ncn(CC(=O)c3ccc(O)c(O)c3)c2cc1C` it is > 100 µM; for `Cc1cnn(CC(=O)c2ccc(O)c(O)c2)c1` it is > 100 µM.

`CC(C)NCC(=O)c1ccc(O)c(O)c1`: the IC50 was > 100 µM. Regarding `Cc1nccn1CC(=O)c1ccc(O)c(O)c1`, 78.3 µM corresponded to half-maximal inhibition (IC50). In other words, the double-digit micromolar range. On the same count and under the same terms, the value for `Cc1nc(Br)cn1CC(=O)c1ccc(O)c(O)c1` was 8.7 µM. Same read-out and setting: the value for `O=C(Cn1ccnc1)c1ccc(O)c(O)c1` was > 100 µM; that for `O=C(Cn1ccnc1-c1ccccc1)c1ccc(O)c(O)c1` was > 100 µM. `Cc1cn(CC(=O)c2ccc(O)c(O)c2)cn1` gave an IC50 of 41.1 µM. `COc1ccc2c(c1OC)C(=O)OC2CC(=O)c1ccc(O)c(O)c1` (configuration not stated) gave an IC50 of 29.2 µM. Still for that read-out and setting: the value for `O=C(Cn1cnc2ccccc21)c1ccc(O)c(O)c1` was 18 µM; that for `O=C(Cn1cnc(Br)c1)c1ccc(O)c(O)c1` was 47.5 µM.

In the next assay the target is Alkaline phosphatase, germ cell type (Homo sapiens, UniProt P10696). In words: Inhibition of GCAP by analogous luminescence assay. An outline of the steps:
as §1
`Cc1nc2ccccc2n1CC(=O)c1ccc(O)c(O)c1` registered an IC50 of 9400 nM. For the molecule `O=C(CNc1nc2ccccc2[nH]1)c1ccc(O)c(O)c1`, the half-inhibitory concentration (IC50) is 6200 nM. Molecule `Cc1cc(C)nc(SCC(=O)c2ccc(O)c(O)c2)n1` registered an IC50 of 600 nM. `CCc1nccn1CC(=O)c1ccc(O)c(O)c1` showed an IC50 of 1700 nM. In turn, `Cc1nccn1CC(=O)c1ccc(O)c(O)c1` had an IC50 of 30500 nM. Take `O=C(Cn1ccnc1)c1ccc(O)c(O)c1`: the half-maximal inhibitory concentration (IC50) came out at 1200 nM. Turning to `O=C(Cn1cnc2ccccc21)c1ccc(O)c(O)c1`, it took 2700 nM to reach half-maximal inhibition (IC50). Against the preceding molecule, the IC50 is about 2.2-fold higher.

Test system in the next assay: not listed separately
In words: Selectivity ratio of IC50 for TNAP to IC50 for PLAP.
Turning to `CCc1nccn1CC(=O)c1ccc(O)c(O)c1`, the Ratio IC50 was > 27. In the case of `Cc1nc(Br)cn1CC(=O)c1ccc(O)c(O)c1`, the Ratio IC50 is 1.7.

Consider `O=C(Cn1ccnc1)c1ccc(O)c(O)c1`, for which the Ratio IC50 was > 32.

For `Cc1cn(CC(=O)c2ccc(O)c(O)c2)cn1`, the Ratio IC50 amounted to 7.

For the origin of these results see ChEMBL document CHEMBL1159036, “Design and synthesis of selective inhibitors of placental alkaline phosphatase” (Bioorg Med Chem, 2010).
